Measured values from publication PMC6726529 (Clinical cancer research : an official journal of the …, 2019).

Tests used:
[1] = system: lymphoma cell lines; assay: Synergy in cell viability assay by excess over bliss; assay type: cell-based; details: for synergy in combination with romidepsin: EZH2 inhibitor combined with romidepsin (Supplementary Fig S3)
[2] = system: H3K27; assay: H3K27 acetylation/methylation in HEK 293T cells; assay type: cell-based; details: single agent exposure
Outline: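 HEK293 cells were transfected in OPTI-MEM with a human HDAC2 shRNA or scramble plasmid using Lipofectamine 3000. They were puromycin-selected and monitored for GFP by flow cytometry and fluorescence microscopy until a stable line formed. The stable HDAC2-knockdown or scramble cells were then exposed to an EZH2 inhibitor test compound, and H3K27 methylation status was assessed.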

[3] = mouse, in vivo; for median Cmax: ip
[4] = system: SU-DHL-10; assay: Cell viability assay, single agent IC50; assay type: cell-based; details: Homo sapiens, SU-DHL10, 72 h, read-out: in vitro IC50 of romidepsin in SU-DHL-10
[5] = prior work, combination therapy alisertib + romidepsin; cited from earlier work
[6] = system: B-cell lymphomas; details: phase I clinical trial; cited from earlier work

Nc1ccc(-c2cccs2)cc1NC(=O)c1ccc2nc(N3CCNCC3)ccc2c1 [ACY957]
synergy in combination with GSK126 (EOB) ([1]; ACY957 combined with GSK126, 4 GC-DLBCL cell lines): synergistic

COc1cc(C)[nH]c(=O)c1CNC(=O)c1c(C)n([C@H](C)C2CCN(CC(F)(F)F)CC2)c2ccccc12 [CPI-1205]
synergy in combination with romidepsin [1]: demonstrated synergy

CCN(c1cc(C#CCN2CCOCC2)cc(C(=O)NCc2c(C)cc(C)[nH]c2=O)c1C)[C@H]1CC[C@H](N(C)CCOC)CC1 [EPZ011989]
synergy in combination with romidepsin [1]: demonstrated synergy

CC[C@H](C)n1cc(C)c2c(C(=O)NCc3c(C)cc(C)[nH]c3=O)cc(-c3ccc(N4CCNCC4)nc3)cc21 [GSK126]
status of acetylation or methylation of H3K27 [2]: did not significantly change
Cmax translated to molar concentration [3]: 3150 nM
serum AUC0-last [3]: 2828.57 ng·h/mL
median Cmax [3]: 1657.5 ± 413.6 ng/mL

C/C=C1\NC(=O)[C@H]2CSSCC/C=C/[C@H](CC(=O)N[C@H](C(C)C)C(=O)N2)OC(=O)[C@H](C(C)C)NC1=O [romidepsin]
IC50 [4]: 2.59 nM
Cmax translated to molar concentration [3]: 180 nM
median Cmax [3]: 98.24 ± 62.50 ng/mL
intratumor levels after combination of alisertib and romidepsin [5]: below the level of detection

CCN(c1cc(-c2ccc(CN3CCOCC3)cc2)cc(C(=O)NCc2c(C)cc(C)[nH]c2=O)c1C)C1CCOCC1 [tazemetostat]
overall response rate [6]: 38%
